From ChEMBL document CHEMBL1770075, “Thermal solvent-free synthesis of novel pyrazolyl chalcones and pyrazolines as potential antimicrobial agents” (2011)
Converted amounts (≈) assume the structure as drawn.

Assays:
Type in all cases: functional
Staphylococcus aureus [1] = assay: Antibacterial activity against methicillin-resistant Staphylococcus aureus after 24 hrs by disk diffusion method
Escherichia coli [2] = assay: Antibacterial activity against Escherichia coli ATCC 25922 after 24 hrs by broth dilution method; conditions: ATCC 25922, 24 h
[3] = tested on: Trichophyton mentagrophytes; assay: Antifungal activity against Trichophyton mentagrophytes after 48 hrs
Summary of the method: (§1)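 Broth with two-fold serial dilutions of compound was inoculated with 1.6 × 10⁴–6 × 10⁴ c.f.u/ml and incubated at 35 °C. MIC is the lowest concentration that arrests growth. For MFC, 0.1 ml was spread on agar, colonies were counted after 48 h at 35 °C, and the endpoint was the lowest concentration killing 99.9%.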

Escherichia coli [4] = assay: Antibacterial activity against Escherichia coli ATCC 25922 after 24 hrs by disk diffusion method
Pseudomonas aeruginosa [5] = assay: Antibacterial activity against Pseudomonas aeruginosa ATCC 27853 after 24 hrs by disk diffusion method
Aspergillus fumigatus [6] = assay: Antifungal activity against Aspergillus fumigatus after 48 hrs; summary of the method: as §1
Streptococcus pyogenes [7] = assay: Antibacterial activity against clinical isolate of Streptococcus pyogenes after 24 hrs by broth dilution method
Klebsiella pneumoniae [8] = assay: Antibacterial activity against clinical isolate of Klebsiella pneumoniae after 24 hrs by disk diffusion method
Streptococcus pyogenes [9] = assay: Antibacterial activity against clinical isolate of Streptococcus pyogenes after 24 hrs by disk diffusion method
Escherichia coli [10] = assay: Bactericidal activity against Escherichia coli ATCC 25922 after 18 to 24 hrs by colony counting method
Summary of the method: (§2)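 Colonies were counted after 18–24 h at 35 °C. MBC is the lowest concentration that kills 99.9% of the inoculum.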

Streptococcus pyogenes [11] = assay: Bactericidal activity against clinical isolate of Streptococcus pyogenes after 18 to 24 hrs by colony counting method
Pseudomonas aeruginosa [12] = assay: Bactericidal activity against Pseudomonas aeruginosa ATCC 27853 after 18 to 24 hrs by colony counting method; summary of the method: as §2
Candida albicans [13] = assay: Antifungal activity against Candida albicans after 48 hrs by agar diffusion method
Staphylococcus aureus [14] = assay: Bactericidal activity against methicillin-resistant Staphylococcus aureus after 18 to 24 hrs by colony counting method; summary of the method: as §2
Klebsiella pneumoniae [15] = assay: Antibacterial activity against clinical isolate of Klebsiella pneumoniae after 24 hrs by broth dilution method
Talaromyces marneffei [16] = assay: Antifungal activity against Penicillium marneffei after 48 hrs by agar diffusion method
Candida albicans [17] = assay: Antifungal activity against Candida albicans after 48 hrs; summary of the method: as §1
[18] = tested on: Trichophyton mentagrophytes; assay: Antifungal activity against Trichophyton mentagrophytes after 48 hrs by agar diffusion method
Aspergillus fumigatus [19] = assay: Antifungal activity against Aspergillus fumigatus after 48 hrs by agar diffusion method
Talaromyces marneffei [20] = assay: Antifungal activity against Penicillium marneffei after 48 hrs; summary of the method: as §1
Staphylococcus aureus [21] = assay: Antibacterial activity against methicillin-resistant Staphylococcus aureus after 24 hrs by broth dilution method
Klebsiella pneumoniae [22] = assay: Bactericidal activity against clinical isolate of Klebsiella pneumoniae after 18 to 24 hrs by colony counting method
Pseudomonas aeruginosa [23] = assay: Antibacterial activity against Pseudomonas aeruginosa ATCC 27853 after 24 hrs by broth dilution method; conditions: ATCC 27853, 24 h
Talaromyces marneffei [24] = assay: Antifungal activity against Penicillium marneffei after 48 hrs by Halo zone test
Aspergillus fumigatus [25] = assay: Antifungal activity against Aspergillus fumigatus after 48 hrs by Halo zone test
Candida albicans [26] = assay: Antifungal activity against Candida albicans after 48 hrs by Halo zone test
[27] = tested on: Trichophyton mentagrophytes; assay: Antifungal activity against Trichophyton mentagrophytes after 48 hrs by Halo zone test

Compound	diameter of the inhibition zone (DIZ) (Staphylococcus aureus [1]) [mm]	MIC (Escherichia coli [2]) [µg/mL]	MFC [3] [µg/mL]	MIC [3] [µg/mL]	diameter of the inhibition zone (DIZ) (Escherichia coli [4]) [mm]	diameter of the inhibition zone (DIZ) (Pseudomonas aeruginosa [5]) [mm]	MFC (Aspergillus fumigatus [6]) [µg/mL]	MIC (Aspergillus fumigatus [6]) [µg/mL]	MIC (Streptococcus pyogenes [7]) [µg/mL]	diameter of the inhibition zone (DIZ) (Klebsiella pneumoniae [8]) [mm]	diameter of the inhibition zone (DIZ) (Streptococcus pyogenes [9]) [mm]	MBC (Escherichia coli [10]) [µg/mL]	MBC (Streptococcus pyogenes [11]) [µg/mL]	MBC (Pseudomonas aeruginosa [12]) [µg/mL]	diameter of the inhibition zone (DIZ) (Candida albicans [13]) [mm]	MBC (Staphylococcus aureus [14]) [µg/mL]	MFC (Candida albicans [17]) [µg/mL]	MIC (Candida albicans [17]) [µg/mL]	MFC (Talaromyces marneffei [20]) [µg/mL]	MIC (Talaromyces marneffei [20]) [µg/mL]	further results
Cc1nn(-c2ccccc2)c(Cl)c1/C=C/C(=O)C1C(=O)N(C)C(=O)N(C)C1=O	17.3	25 (≈ 62.4 µM)	50 (≈ 125 µM)	25 (≈ 62.4 µM)	22.2	25.2	50 (≈ 125 µM)	25 (≈ 62.4 µM)	25 (≈ 62.4 µM)	16.1	20.1	50 (≈ 125 µM)	50 (≈ 125 µM)	100 (≈ 249 µM)	21.3	50 (≈ 125 µM)	50 (≈ 125 µM)	25 (≈ 62.4 µM)	50 (≈ 125 µM)	25 (≈ 62.4 µM)	MIC (Klebsiella pneumoniae [15]): 50 µg/mL (≈ 125 µM); diameter of the inhibition zone (DIZ) (Talaromyces marneffei [16]): 14.8 mm; diameter of the inhibition zone (DIZ) [18]: 17.2 mm; diameter of the inhibition zone (DIZ) (Aspergillus fumigatus [19]): 18.6 mm; MIC (Staphylococcus aureus [21]): 25 µg/mL (≈ 62.4 µM); MBC (Klebsiella pneumoniae [22]): 100 µg/mL (≈ 249 µM); MIC (Pseudomonas aeruginosa [23]): 25 µg/mL (≈ 62.4 µM)
Cc1nn(-c2ccccc2)c(Cl)c1/C=C/C(=O)C1C(=O)NC(=O)NC1=O	20.2	12.5 (≈ 33.5 µM)	25 (≈ 67.1 µM)	12.5 (≈ 33.5 µM)	24.8	27.2	25 (≈ 67.1 µM)	12.5 (≈ 33.5 µM)	12.5 (≈ 33.5 µM)	17.1	22.2	50 (≈ 134 µM)	25 (≈ 67.1 µM)	25 (≈ 67.1 µM)	25.5	50 (≈ 134 µM)	25 (≈ 67.1 µM)	12.5 (≈ 33.5 µM)	25 (≈ 67.1 µM)	12.5 (≈ 33.5 µM)	MIC (Klebsiella pneumoniae [15]): 12.5 µg/mL (≈ 33.5 µM); diameter of the inhibition zone (DIZ) (Talaromyces marneffei [16]): 14.1 mm; diameter of the inhibition zone (DIZ) [18]: 17.1 mm; diameter of the inhibition zone (DIZ) (Aspergillus fumigatus [19]): 21.3 mm; MIC (Staphylococcus aureus [21]): 12.5 µg/mL (≈ 33.5 µM); MBC (Klebsiella pneumoniae [22]): 25 µg/mL (≈ 67.1 µM); MIC (Pseudomonas aeruginosa [23]): 12.5 µg/mL (≈ 33.5 µM)
Cc1nn(-c2ccccc2)c(Cl)c1/C=C/C(=O)C1C(=O)NC(=S)NC1=O	17.1	50 (≈ 129 µM)	50 (≈ 129 µM)	25 (≈ 64.3 µM)	20.7	22.1	50 (≈ 129 µM)	25 (≈ 64.3 µM)	25 (≈ 64.3 µM)	15.4	18.4	100 (≈ 257 µM)	100 (≈ 257 µM)	100 (≈ 257 µM)	20.4	50 (≈ 129 µM)	50 (≈ 129 µM)	25 (≈ 64.3 µM)	100 (≈ 257 µM)	25 (≈ 64.3 µM)	MIC (Klebsiella pneumoniae [15]): 25 µg/mL (≈ 64.3 µM); diameter of the inhibition zone (DIZ) (Talaromyces marneffei [16]): 14.1 mm; diameter of the inhibition zone (DIZ) [18]: 17.1 mm; diameter of the inhibition zone (DIZ) (Aspergillus fumigatus [19]): 17.9 mm; MIC (Staphylococcus aureus [21]): 25 µg/mL (≈ 64.3 µM); MBC (Klebsiella pneumoniae [22]): 50 µg/mL (≈ 129 µM); MIC (Pseudomonas aeruginosa [23]): 25 µg/mL (≈ 64.3 µM)
Cc1nn(-c2ccccc2)c(Cl)c1C1CC(C2C(=O)N(C)C(=O)N(C)C2=O)=NN1 (centres undefined)	16.5	25 (≈ 60.3 µM)	100 (≈ 241 µM)	25 (≈ 60.3 µM)	19.6	21.8	100 (≈ 241 µM)	25 (≈ 60.3 µM)	25 (≈ 60.3 µM)	15.7	17.1	100 (≈ 241 µM)	50 (≈ 121 µM)	100 (≈ 241 µM)	20.8	100 (≈ 241 µM)	100 (≈ 241 µM)	25 (≈ 60.3 µM)	> 100	50 (≈ 121 µM)	MIC (Klebsiella pneumoniae [15]): 50 µg/mL (≈ 121 µM); diameter of the inhibition zone (DIZ) (Talaromyces marneffei [16]): 14.2 mm; diameter of the inhibition zone (DIZ) [18]: 16.9 mm; diameter of the inhibition zone (DIZ) (Aspergillus fumigatus [19]): 17.4 mm; MIC (Staphylococcus aureus [21]): 50 µg/mL (≈ 121 µM); MBC (Klebsiella pneumoniae [22]): 100 µg/mL (≈ 241 µM); MIC (Pseudomonas aeruginosa [23]): 50 µg/mL (≈ 121 µM)
Cc1nn(-c2ccccc2)c(Cl)c1C1CC(C2C(=O)NC(=O)NC2=O)=NN1 (centres undefined)	15.3	50 (≈ 129 µM)	100 (≈ 259 µM)	50 (≈ 129 µM)	19.2	20.1	100 (≈ 259 µM)	50 (≈ 129 µM)	50 (≈ 129 µM)	14.7	16.8	> 100	100 (≈ 259 µM)	100 (≈ 259 µM)	20.4	> 100	100 (≈ 259 µM)	50 (≈ 129 µM)	100 (≈ 259 µM)	50 (≈ 129 µM)	MIC (Klebsiella pneumoniae [15]): 50 µg/mL (≈ 129 µM); diameter of the inhibition zone (DIZ) (Talaromyces marneffei [16]): 13.1 mm; diameter of the inhibition zone (DIZ) [18]: 16 mm; diameter of the inhibition zone (DIZ) (Aspergillus fumigatus [19]): 16.8 mm; MIC (Staphylococcus aureus [21]): 100 µg/mL (≈ 259 µM); MBC (Klebsiella pneumoniae [22]): > 100 µg/mL; MIC (Pseudomonas aeruginosa [23]): 50 µg/mL (≈ 129 µM)
Cc1nn(-c2ccccc2)c(Cl)c1C1CC(C2C(=O)NC(=S)NC2=O)=NN1 (centres undefined)	14.2	50 (≈ 124 µM)	100 (≈ 248 µM)	25 (≈ 62.1 µM)	19.1	18.2	100 (≈ 248 µM)	25 (≈ 62.1 µM)	50 (≈ 124 µM)	14.4	15.2	100 (≈ 248 µM)	100 (≈ 248 µM)	100 (≈ 248 µM)	20.2	> 100	100 (≈ 248 µM)	50 (≈ 124 µM)	> 100	> 100	MIC (Klebsiella pneumoniae [15]): 50 µg/mL (≈ 124 µM); diameter of the inhibition zone (DIZ) (Talaromyces marneffei [16]): 13.1 mm; diameter of the inhibition zone (DIZ) [18]: 15.8 mm; diameter of the inhibition zone (DIZ) (Aspergillus fumigatus [19]): 16.2 mm; MIC (Staphylococcus aureus [21]): 100 µg/mL (≈ 248 µM); MBC (Klebsiella pneumoniae [22]): > 100 µg/mL; MIC (Pseudomonas aeruginosa [23]): 50 µg/mL (≈ 124 µM)
OC(Cn1cncn1)(Cn1cncn1)c1ccc(F)cc1F [FLUCONAZOLE]	–	–	12.5 (≈ 40.8 µM)	6.25 (≈ 20.4 µM)	–	–	12.5 (≈ 40.8 µM)	6.5 (≈ 21.2 µM)	–	–	–	–	–	–	–	–	12.5 (≈ 40.8 µM)	6.25 (≈ 20.4 µM)	12.5 (≈ 40.8 µM)	6.5 (≈ 21.2 µM)	diameter of the inhibition zone (DIZ) (Talaromyces marneffei [24]): 18 mm; diameter of the inhibition zone (DIZ) (Aspergillus fumigatus [25]): 20 mm; diameter of the inhibition zone (DIZ) (Candida albicans [26]): 20 mm; diameter of the inhibition zone (DIZ) [27]: 19 mm
